For orientation: inhibition means the drop in the measured response relative to a control, in per cent.

Molecules are shown by their SMILES. The source made the active and inactive calls. The calls are words filed in the database; no cut-off is given here.

The target of data set [1] is T1, Prostaglandin E synthase (Mus musculus) (UniProt Q9JM51).
T1 sequence (whole entry): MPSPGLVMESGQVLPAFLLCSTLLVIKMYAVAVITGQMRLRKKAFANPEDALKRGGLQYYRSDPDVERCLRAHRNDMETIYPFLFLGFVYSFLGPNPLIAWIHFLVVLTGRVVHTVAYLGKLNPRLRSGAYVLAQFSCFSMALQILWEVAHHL
Briefly: Inhibition of mPGES-1 in mouse RAW264.7 cells using PGH2 as substrate assessed as inhibition of LPS-stimulated PGE2 production at 5 uM preincubated for 30 mins followed by substrate addition measured after 1 min by LC-MS/MS analysis. The data set is classed as cell-based. Summed up:
(§1)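 Microsomal fraction from HeLa, NIH-3T3 or RAW 264.7 cells, obtained by sonication and ultracentrifugation, resuspended in 0.1 M KPi pH 7.4 with 2.5 mM reduced GSH. Protein at 0.15 mg/mL (HeLa, NIH) or 0.3 mg/mL (RAW) incubated with compound 30 min on ice. Reaction started with 20 µM PGH₂, stopped after 1 min with FeCl₂/citric acid. PGE₂ quantified by SPE and LC–MS/MS. IC50 from four-parameter logistic fit of increasing concentrations.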

Data set [2] addresses T2, Prostaglandin G/H synthase 1 (Ovis aries) (UniProt P05979).
T2 sequence (whole entry): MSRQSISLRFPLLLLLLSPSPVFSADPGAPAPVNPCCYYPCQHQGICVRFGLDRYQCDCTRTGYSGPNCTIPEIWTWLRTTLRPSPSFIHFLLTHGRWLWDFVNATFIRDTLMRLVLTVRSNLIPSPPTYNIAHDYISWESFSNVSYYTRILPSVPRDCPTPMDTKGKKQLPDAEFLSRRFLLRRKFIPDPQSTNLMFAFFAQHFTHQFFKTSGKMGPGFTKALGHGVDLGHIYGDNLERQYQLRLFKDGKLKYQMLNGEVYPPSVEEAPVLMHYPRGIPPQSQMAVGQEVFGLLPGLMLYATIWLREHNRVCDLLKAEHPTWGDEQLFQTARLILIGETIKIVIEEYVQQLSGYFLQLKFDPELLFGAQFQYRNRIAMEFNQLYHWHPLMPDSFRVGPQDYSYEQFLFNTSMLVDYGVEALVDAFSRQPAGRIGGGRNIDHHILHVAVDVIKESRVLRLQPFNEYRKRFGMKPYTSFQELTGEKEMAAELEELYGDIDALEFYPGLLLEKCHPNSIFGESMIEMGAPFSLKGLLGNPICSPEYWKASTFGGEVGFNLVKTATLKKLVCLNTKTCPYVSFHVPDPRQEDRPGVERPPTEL
Briefly: Inhibition of ovine COX1 using […] at 10 uM by LC-MS/MS analysis. Summed up:
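Ovine COX-1 and recombinant human COX-2 tested directly with a commercial COX inhibitor screening kit, following the manufacturer's protocol. COX-derived PGH₂ reduced with SnCl₂; the resulting PGE₂, PGD₂ and PGF₂a diluted in MeOH, spiked with deuterated internal standards and quantified by SPE and LC–MS/MS.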

Data set [3] concerns the target T1, Prostaglandin E synthase (Mus musculus). Briefly: Inhibition of mPGES-1 in Swiss mouse NIH/3T3 cells using PGH2 as substrate assessed as inhibition of IL-1beta/TNFalpha-stimulated PGE2 production at 5 uM preincubated for 30 mins followed by substrate addition measured after 1 min by LC-MS/MS analysis. The data set is classed as cell-based. In a few lines:
as §1

In data set [4] the target is T3, Prostaglandin E synthase (Homo sapiens) (UniProt O14684).
T3 sequence (whole entry): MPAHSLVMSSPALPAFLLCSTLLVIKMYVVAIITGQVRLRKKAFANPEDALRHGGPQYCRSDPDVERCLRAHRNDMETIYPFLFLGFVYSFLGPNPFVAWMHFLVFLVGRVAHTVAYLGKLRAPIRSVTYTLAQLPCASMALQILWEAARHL
Briefly: Inhibition of mPGES-1 in human HeLa cells using PGH2 as substrate assessed as inhibition of IL-1beta/TNFalpha-stimulated PGE2 production at 10 uM after 24 hrs by LC-MS/MS analysis. Format: cell-based. In a few lines: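 HeLa cells (2 × 10⁴ per well) grown 24 h at 37 °C, then given fresh medium with 1 ng/mL IL-1b + 5 ng/mL TNFa (or PBS for unstimulated control) plus compound (1, 10 or 100 µM) or DMSO for 24 h at 37 °C. Supernatant mixed with H₃PO₄, EDTA and deuterated internal standards; PGE₂ measured by SPE and LC–MS/MS.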

The nature of data set [5]: Cytotoxicity against IL-1beta/TNFalpha-stimulated human HeLa cells assessed as cell viability at 100 uM after 24 hrs by WST-1 assay. Format: cell-based. Particulars: IL-1beta/TNFalpha-stimulated HeLa cells, read-out: Activity. In a few lines: (§2)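 HeLa cells seeded at 3 × 10³ per well in medium with 10% FCS, grown 24 h at 37 °C, then stimulated with IL-1b (1 ng/mL) + TNFa (5 ng/mL) and treated at the same time with compound (1, 10, 100 µM) or DMSO for 24 h. WST-1 reagent then added for 90–150 min; absorbance read at 450 nm against 620 nm reference.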

The test system of another data set is HeLa. Briefly: Cytotoxicity against IL-1beta/TNFalpha-stimulated human HeLa cells assessed as cell viability up to 10 uM after 24 hrs by WST-1 assay. Format: cell-based. Summed up:
as §2
(Tetrazolium assays rely on reduction of a dye to a coloured formazan, in cell work by metabolically active cells.)

The target in data set [6] is Prostaglandin G/H synthase 1 (Homo sapiens) (UniProt P23219). Briefly: Inhibition of COX1 in human whole blood assessed as reduction in TXB2 production by measuring remaining activity at 100 uM after 1 hr by LC-MS/MS analysis.
Chain of Prostaglandin G/H synthase 1 (Homo sapiens) (P23219 whole entry): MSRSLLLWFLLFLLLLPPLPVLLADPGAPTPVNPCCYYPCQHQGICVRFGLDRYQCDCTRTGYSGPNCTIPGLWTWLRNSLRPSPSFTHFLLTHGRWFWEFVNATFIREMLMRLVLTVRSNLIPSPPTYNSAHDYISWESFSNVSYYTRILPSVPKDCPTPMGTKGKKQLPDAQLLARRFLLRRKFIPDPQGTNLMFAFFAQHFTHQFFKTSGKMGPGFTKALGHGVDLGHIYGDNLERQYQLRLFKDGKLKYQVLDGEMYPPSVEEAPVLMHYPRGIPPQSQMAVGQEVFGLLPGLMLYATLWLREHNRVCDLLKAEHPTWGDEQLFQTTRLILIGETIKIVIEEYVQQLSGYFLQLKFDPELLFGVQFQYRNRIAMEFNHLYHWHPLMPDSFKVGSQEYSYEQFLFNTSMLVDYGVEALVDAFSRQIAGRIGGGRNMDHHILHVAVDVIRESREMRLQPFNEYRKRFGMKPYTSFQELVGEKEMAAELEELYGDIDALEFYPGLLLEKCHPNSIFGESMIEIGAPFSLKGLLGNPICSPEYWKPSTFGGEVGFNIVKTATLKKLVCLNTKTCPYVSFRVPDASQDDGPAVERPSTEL

As to `COc1ccc(CN(Cc2ccccc2)S(=O)(=O)c2ccc(C(=O)O)cc2)cc1`, the inhibition in data set [1] was 29.8%; in data set [2] it was less than 0%; in data set [3], 10.6%. Also, the inhibition result in data set [4] is “inactive”. For the same compound, in data set [5], the viability at 24 h, 100 µM was 50%. For the same compound, the Activity entry in the data set with HeLa is “Non-toxic”; in data set [6], 90%.

In the case of `COc1ccc(CN(CC2CCCCC2)S(=O)(=O)c2ccc(C(=O)O)cc2)cc1`, the inhibition amounted to 10.3% in data set [2] and 48.5% in data set [3]. Also, in data set [4], the inhibition result is “Active”. Besides, the viability at 24 h, 100 µM in data set [5] stood at 50%. Besides, the Activity entry in the data set on HeLa was “Non-toxic”; in data set [6], 83.6%.

As to `O=C(O)c1ccc(S(=O)(=O)N(Cc2ccccc2)c2ccc(Oc3ccccc3)cc2)cc1`, the inhibition in data set [1] stood at 74.7%; in data set [2], 12.4%; in data set [3], 71.2%. The inhibition entry in data set [4] was “Active”. In data set [5], the viability at 24 h, 100 µM came to 50%. Besides, the values for the Activity entry (in the data set with HeLa; in data set [6]) were “Non-toxic” and 85.2%, respectively.

For the compound `O=C(O)c1ccc(S(=O)(=O)N(Cc2ccccc2)Cc2ccc(Nc3ccccc3)cc2)cc1`, the inhibition is less than 0% in data set [2] and 67.9% in data set [3]. In data set [4], the inhibition entry is “Active”. In data set [5], the viability at 24 h, 100 µM turned out to be 50%. In addition, the results for the Activity result (in the data set on HeLa; in data set [6]) were “Non-toxic” and 110%, respectively.

Take `O=C(O)c1ccc(S(=O)(=O)N(Cc2ccccc2)Cc2ccc(Oc3ccccc3)cc2)cc1`: the inhibition is 71.4% in data set [1], 0.3% in data set [2] and 65.1% in data set [3]. Also, the inhibition entry in data set [4] was “Active”. In addition, the viability at 24 h, 100 µM in data set [5] came out at 50%. Besides, the values for the Activity entry (in the data set with HeLa; in data set [6]) were “Non-toxic” and 92.4%, respectively.

The record behind these values is ChEMBL document CHEMBL3091291, “Synthesis and pharmacological characterization of benzenesulfonamides as dual species inhibitors of human and murine mPGES-1” (Bioorg Med Chem, 2013).
